The text below walks through data of ChEMBL document CHEMBL4251721, “Imidazole Alkaloids and Their Zinc Complexes from the Calcareous Marine Sponge Leucetta chagosensis” (J Nat Prod, 2018).

Active and inactive are the calls of the source. The rule behind the calls is not given here.

Assay [1] deals with A549. Put plainly: Cytotoxicity against human A549 cells assessed as reduction in cell viability after 72 hrs by CCK-8 assay. The assay is classed as functional, cell-based. Particulars: A549, 72 h. Background: Formazan colour is commonly taken as a measure of viable cells.
Assay [2] relates to PC-9. Put plainly: Cytotoxicity against human PC9 cells assessed as reduction in cell viability after 72 hrs by CCK-8 assay. Type of assay: functional, cell-based. The conditions noted are these: PC-9, 72 h.
Assay [3] relates to THP-1. Put plainly: Antiinflammatory activity in human THP1 cells assessed as inhibition of LPS-stimulated IL-6 production by measuring IL-6 level in serum at 10 uM preincubated for 2 hrs followed by LPS addition measured after 22 hrs by flow cytometry (reference value: 6100 +/- 200 pg/ml). The assay is classed as functional.
In assay [4] the test system is THP-1. Put plainly: Antiinflammatory activity in human THP1 cells assessed as inhibition of LPS-stimulated TNFalpha production by measuring TNF-alpha level in serum at 10 uM preincubated for 2 hrs followed by LPS addition measured after 22 hrs by flow cytometry (reference value: 9900 +/- 300 pg/ml). The assay is classed as functional.
Assay [5] concerns THP-1. Put plainly: Antiinflammatory activity in human THP1 cells assessed as inhibition of LPS-stimulated MCP-1 level in serum at 10 uM preincubated for 2 hrs followed by LPS addition measured after 22 hrs by flow cytometry. The assay is classed as functional, cell-based. (Flow cytometry measures light scatter and fluorescence of single cells or particles in a stream.)
The subject of assay [6] is MCF7. Put plainly: Cytotoxicity against human MCF7 cells assessed as reduction in cell viability after 72 hrs by CCK-8 assay. The assay is classed as functional, cell-based. The conditions noted are these: MCF7, 72 h. Put shortly:
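Cells were kept at 37 °C in DMEM with 10% nondialyzed FBS and 2 mM L-glutamine. The Oct4-GFP line is MCF-7 made stem-like by lentiviral Oct4-GFP overexpression. Cells were seeded at 3000/well and grown 24 h, then exposed to six concentrations of compound (DMSO solutions) for 72 h.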

The subject of assay [7] is THP-1. Put plainly: Antiinflammatory activity in human THP1 cells assessed as inhibition of LPS-stimulated IL-10 level in serum at 10 uM preincubated for 2 hrs followed by LPS addition measured after 22 hrs by flow cytometry. Type of assay: functional, cell-based.
The test system of assay [8] is THP-1. Put plainly: Antiinflammatory activity in human THP1 cells assessed as inhibition of LPS-stimulated IL-12p70 level in serum at 10 uM preincubated for 2 hrs followed by LPS addition measured after 22 hrs by flow cytometry. Type of assay: functional, cell-based.
The test system of assay [9] is MCF7. Put plainly: Induction of apoptosis in human MCF7 cells assessed as late apoptotic cells at 10 uM after 24 hrs by Annexin V-FITC/propidium iodide staining based flow cytometry (reference value: 0.309%). The assay is classed as functional.
Assay [10] relates to MCF7. Put plainly: Induction of apoptosis in human MCF7 cells assessed as late apoptotic cells after 24 hrs by Annexin V-FITC/propidium iodide staining based flow cytometry. The assay is classed as functional, cell-based.
In assay [11] the test system is MCF7. Put plainly: Cytotoxicity against human MCF7 cells expressing Oct4-GFP assessed as reduction in cell viability after 72 hrs by CCK-8 assay. Type of assay: functional, cell-based. Particulars: MCF7, 72 h. Put shortly: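 Cells were kept at 37 °C in DMEM with 10% nondialyzed FBS and 2 mM L-glutamine. The Oct4-GFP line is MCF-7 made stem-like by lentiviral Oct4-GFP overexpression. Cells were seeded at 3000/well and grown 24 h, then exposed to six concentrations of compound (DMSO solutions) for 72 h. CCK-8 was added for 2 h at 37 °C and A450 read to give IC50.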

For assay [12], the system named is MCF7. Put plainly: Induction of apoptosis in human MCF7 cells assessed as early apoptotic cells at 5 uM after 24 hrs by Annexin V-FITC/propidium iodide staining based flow cytometry (reference value: 0.866%). The assay is classed as functional.
The subject of assay [13] is MCF7. Put plainly: Induction of apoptosis in human MCF7 cells assessed as viable cells at 5 uM after 24 hrs by Annexin V-FITC/propidium iodide staining based flow cytometry (reference value: 96.6%). The assay is classed as functional. The conditions noted are these: MCF7, 24 h, read-out: Activity.
In assay [14] the test system is MCF7. Put plainly: Induction of apoptosis in human MCF7 cells assessed as necrotic cells at 10 uM after 24 hrs by Annexin V-FITC/propidium iodide staining based flow cytometry (reference value: 2.19%). The assay is classed as functional.
Assay [15] deals with MCF7. Put plainly: Induction of apoptosis in human MCF7 cells assessed as late apoptotic cells at 5 uM after 24 hrs by Annexin V-FITC/propidium iodide staining based flow cytometry (reference value: 0.309%). Type of assay: functional.
Assay [16] deals with MCF7. Put plainly: Induction of apoptosis in human MCF7 cells assessed as viable cells at 10 uM after 24 hrs by Annexin V-FITC/propidium iodide staining based flow cytometry (reference value: 96.6%). Type of assay: functional. Particulars: MCF7, 24 h, read-out: Activity.
In assay [17] the test system is MCF7. Put plainly: Induction of apoptosis in human MCF7 cells assessed as early apoptotic cells at 10 uM after 24 hrs by Annexin V-FITC/propidium iodide staining based flow cytometry (reference value: 0.866%). Type of assay: functional.
In assay [18] the test system is MCF7. Put plainly: Induction of apoptosis in human MCF7 cells assessed as necrotic cells at 5 uM after 24 hrs by Annexin V-FITC/propidium iodide staining based flow cytometry (reference value: 2.19%). Type of assay: functional.
The test system of assay [19] is MCF7. Put plainly: Induction of apoptosis in human MCF7 cells assessed as early apoptotic cells after 24 hrs by Annexin V-FITC/propidium iodide staining based flow cytometry. Type of assay: functional, cell-based.

In the case of `CC(=O)O[C@H]1C(=O)[C@@]2(C)[C@H]([C@H](OC(=O)c3ccccc3)[C@]3(O)C[C@H](OC(=O)[C@H](O)[C@@H](NC(=O)c4ccccc4)c4ccccc4)C(C)=C1C3(C)C)[C@]1(OC(C)=O)CO[C@@H]1C[C@@H]2O` [PACLITAXEL], the values for the IC50 in [1] and in assay [2] were 0.0032 µM and 0.0027 µM, respectively.
`CC(C)=CCC/C(C)=C/Cc1cc(-c2coc3cc(O)ccc3c2=O)ccc1O`: in [3], the Activity stood at 2700 pg/mL.
With `Nc1cccc2c1C(=O)N(C1CCC(=O)NC1=O)C2=O` (configuration not stated) [POMALIDOMIDE], the Activity in [4] is 7500 pg/mL.
Regarding `CNC1=N/C(=N/c2nc(Cc3ccc4c(c3)OCO4)cn2C)C(=O)O1`, the Activity in [4] stood at 9900 pg/mL; in assay [3] it was 7600 pg/mL. Besides, the inhibition result in assay [5], in [7] and in [8] was “inactive” in each case. For the same compound, the IC50 in [6], in assay [1] and in assay [2] was above 20 µM in each case.
For the compound `COc1ccc(C2=C3C(=NC(=N)N3C)C(=O)c3c(OC)ccc(OC)c32)cc1`, the Activity in [4] is 9700 pg/mL; in assay [3], 5400 pg/mL. Besides, the inhibition entry in assay [5], in assay [7] and in [8] was “inactive” each time. Also, the 50% inhibitory concentration (IC50) in [6], in [1] and in assay [2] was above 20 µM each time.
For the compound `COc1ccc(Cc2nc(/N=C3\NC(=O)N(C)C3=O)n(C)c2Cc2ccc(OC)c(OC)c2O)cc1` [PYRONAAMIDINE], the Activity in [9] is 30.1%; in [10] it was “Dose-dependent effect”; in assay [12], 10.2%; in [14] it was 2.55%; in assay [15] it was 6.25%; in [17], 32.3%. Also, the Activity was 1.54% in assay [18] and “Dose-dependent effect” in assay [19]. Moreover, the IC50 in assay [6] stood at 5.2 µM; in assay [11] it was 10 µM; in [1] it was 7.8 µM; in assay [2], 5.6 µM. Moreover, in assay [13], the viability at 5 µM came out at 82%. In assay [16], the viability at 10 µM came out at 34.8%.
For `CN/C(N)=N\C(=O)Nc1nc(Cc2ccc3c(c2)OCO3)cn1C`, the Activity in [4] came to 7800 pg/mL; in assay [3] it was 5000 pg/mL. Also, the inhibition result in [5], in assay [7] and in assay [8] was “inactive” throughout. The IC50 in [6], in assay [1] and in assay [2] was above 20 µM throughout.

As usually defined, the IC50 is the concentration that gives 50% inhibition.
